Measurements reported in ChEMBL document CHEMBL3259666, “Discovery of a neuroprotective chemical, (S)-N-(3-(3,6-dibromo-9H-carbazol-9-yl)-2-fluoropropyl)-6-methoxypyridin-2-amine [(-)-P7C3-S243], with improved druglike properties” (J Med Chem, 2014).
Activity calls are given as the source filed them. The calls are words filed in the database; no cut-off is given here.

How the values were obtained:
Cytochrome P450 1A2 = biological target: T1, Cytochrome P450 1A2 (Homo sapiens, UniProt P05177); experiment: Inhibition of CYP1A2 (unknown origin); assay type: ADME
T1 sequence (P05177 whole entry): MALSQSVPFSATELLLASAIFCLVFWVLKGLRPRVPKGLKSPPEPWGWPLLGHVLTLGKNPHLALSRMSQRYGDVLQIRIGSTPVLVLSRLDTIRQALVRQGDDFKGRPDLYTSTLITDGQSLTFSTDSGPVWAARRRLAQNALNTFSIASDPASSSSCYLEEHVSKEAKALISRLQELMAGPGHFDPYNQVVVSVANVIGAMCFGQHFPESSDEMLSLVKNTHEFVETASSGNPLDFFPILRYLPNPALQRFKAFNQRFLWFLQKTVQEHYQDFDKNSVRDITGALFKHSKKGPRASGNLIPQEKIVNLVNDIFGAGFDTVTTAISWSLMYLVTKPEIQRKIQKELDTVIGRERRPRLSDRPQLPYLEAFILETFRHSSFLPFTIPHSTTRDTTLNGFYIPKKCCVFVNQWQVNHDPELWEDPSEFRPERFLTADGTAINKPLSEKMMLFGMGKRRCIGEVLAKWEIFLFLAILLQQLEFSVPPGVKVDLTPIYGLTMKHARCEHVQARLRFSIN

Cytochrome P450 2B6 = biological target: T2, Cytochrome P450 2B6 (Homo sapiens, UniProt P20813); experiment: Inhibition of CYP2B6 (unknown origin); assay type: ADME
T2 sequence (P20813 whole entry): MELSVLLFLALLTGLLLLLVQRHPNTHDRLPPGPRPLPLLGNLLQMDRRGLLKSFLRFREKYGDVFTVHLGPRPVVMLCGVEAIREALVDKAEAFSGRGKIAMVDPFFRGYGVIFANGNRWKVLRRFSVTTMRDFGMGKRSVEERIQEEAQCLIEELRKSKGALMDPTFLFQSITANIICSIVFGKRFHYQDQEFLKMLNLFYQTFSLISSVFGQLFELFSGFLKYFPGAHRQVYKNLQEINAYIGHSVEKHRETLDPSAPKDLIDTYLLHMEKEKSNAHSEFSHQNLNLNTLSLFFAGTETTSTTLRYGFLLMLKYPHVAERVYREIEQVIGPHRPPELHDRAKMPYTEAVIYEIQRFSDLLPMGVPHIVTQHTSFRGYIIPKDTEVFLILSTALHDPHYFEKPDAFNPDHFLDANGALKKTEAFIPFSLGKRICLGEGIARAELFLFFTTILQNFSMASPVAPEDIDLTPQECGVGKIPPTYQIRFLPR

[1] = Cytotoxicity against human HCC44 cells; assay type: cell-based
Translocator protein = Translocator protein (Homo sapiens, UniProt P30536); experiment: Inhibition of TSPO (unknown origin)
hERG (KCNH2) = hERG (KCNH2) (Homo sapiens, UniProt Q12809); experiment: Inhibition of human ERG channel at 50 uM by patch clamp technique
[2] = Protein binding in plasma (unknown origin) by ultracentrifugation method; assay type: ADME, cell-free; settings: read-out: PPB
Mus musculus [3] = experiment: Neuroprotective activity in substantia nigra of C57Bl/6 mouse neurogenesis model assessed as protection from MPTP-induced cell death in mature neurons at 5 mg/kg/day, ip bid administered for 21 days by immunohistochemical analysis relative to vehicle-treated control; assay type: functional, organism-based
In short: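 MPTP model in adult male C57Bl/6 mice, individually housed 1 week. MPTP free base 30 mg/kg/day IP for 5 days. From day 6 (24 h after the last MPTP dose), compound or vehicle given IP twice daily for 21 days. Mice were then perfused with 4% paraformaldehyde. SNc sectioned at 30 μm intervals and every fourth section stained for TH (DAB, hematoxylin counterstain). TH+ cells counted blinded; mean ± SEM, compared with vehicle + MPTP.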

Cytochrome P450 2C8 = biological target: T3, Cytochrome P450 2C8 (Homo sapiens, UniProt P10632); experiment: Inhibition of CYP2C8 (unknown origin); assay type: ADME
T3 sequence (P10632 whole entry): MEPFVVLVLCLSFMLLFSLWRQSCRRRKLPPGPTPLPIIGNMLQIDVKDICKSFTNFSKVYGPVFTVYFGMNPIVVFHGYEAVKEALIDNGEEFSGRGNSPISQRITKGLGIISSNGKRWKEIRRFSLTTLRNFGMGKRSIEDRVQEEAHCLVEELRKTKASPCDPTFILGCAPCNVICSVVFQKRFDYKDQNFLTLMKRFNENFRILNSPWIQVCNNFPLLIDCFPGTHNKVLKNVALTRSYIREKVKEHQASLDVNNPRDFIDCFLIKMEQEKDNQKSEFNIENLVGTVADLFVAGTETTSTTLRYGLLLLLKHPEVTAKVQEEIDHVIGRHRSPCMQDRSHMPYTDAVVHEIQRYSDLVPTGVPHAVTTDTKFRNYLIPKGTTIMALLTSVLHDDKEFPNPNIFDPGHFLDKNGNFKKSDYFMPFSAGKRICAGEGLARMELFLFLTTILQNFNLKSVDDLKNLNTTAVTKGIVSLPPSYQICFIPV

Mus musculus [4] = experiment: Neuroprotective activity in wild type C57BL/J6 mouse assessed as survival of newborn hippocampal neurons at 0.1 to 10 uM, icv administered for 7 days by BrdU staining-based microscopy relative to vehicle-treated control; assay type: functional, organism-based
In short: (§1)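 Adult (12-week) wild-type C57BL/J6 mice. Compound infused ICV into the left lateral ventricle by osmotic minipump at 0.5 μL/h for 7 days, with BrdU 50 mg/kg/day IP for 6 days. Perfused 24 h after the last BrdU dose. BrdU antigen unmasked (formamide/SSC at 65 °C, then 2 M HCl); anti-BrdU staining. BrdU+ cells in the contralateral dentate gyrus SGZ counted in every fifth 40 μm section and normalised to dentate gyrus volume.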

Cytochrome P450 2C9 = Cytochrome P450 2C9 (Homo sapiens, UniProt P11712); experiment: Inhibition of CYP2C9 (unknown origin); assay type: ADME
Cytochrome P450 2C19 = Cytochrome P450 2C19 (Homo sapiens, UniProt P33261); experiment: Inhibition of CYP2C19 (unknown origin); assay type: ADME
Mus musculus [5] = experiment: Neuroprotective activity in wild type C57BL/J6 mouse assessed as survival of newborn hippocampal neurons at 10 uM, icv administered for 7 days by BrdU staining-based microscopy relative to vehicle-treated control; assay type: functional, organism-based; in short: as §1
Cytochrome P450 3A4 = Cytochrome P450 3A4 (Homo sapiens, UniProt P08684); experiment: Inhibition of CYP3A4 (unknown origin); assay type: ADME
NCI-H2122 = experiment: Cytotoxicity against human NCI-H2122 cells; assay type: cell-based
NCI-H2009 = experiment: Cytotoxicity against human NCI-H2009 cells; assay type: cell-based
Cytochrome P450 2D6 = Cytochrome P450 2D6 (Homo sapiens, UniProt P10635); experiment: Inhibition of CYP2D6 (unknown origin); assay type: ADME
Mus musculus [6] = experiment: Neuroprotective activity in wild type C57BL/J6 mouse assessed as survival of newborn hippocampal neurons at 10 uM, icv administered for 7 days by BrdU staining-based immunohistochemical analysis relative to vehicle-treated control; assay type: functional, organism-based
In short: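 Adult (12 week old) C57BL/J6 mice, environmentally deprived; compound infused via osmotic minipump into left lateral ventricle at 0.5 μL/h for 7 days. BrdU IP 50 mg kg–1 day–1 for 6 days during infusion; perfusion 24 h after last BrdU. BrdU+ cells in SGZ/dentate gyrus of contralateral hemisphere counted in every fifth 40 μm section, normalized to dentate gyrus volume; mean ± SEM.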

Sequence of Translocator protein (P30536 whole entry): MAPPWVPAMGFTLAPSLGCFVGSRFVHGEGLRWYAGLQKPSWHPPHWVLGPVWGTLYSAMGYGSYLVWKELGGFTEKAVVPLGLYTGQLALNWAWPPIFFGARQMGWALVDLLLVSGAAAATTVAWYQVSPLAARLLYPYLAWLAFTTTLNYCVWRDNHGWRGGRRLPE
Sequence of hERG (KCNH2) (Q12809 whole entry): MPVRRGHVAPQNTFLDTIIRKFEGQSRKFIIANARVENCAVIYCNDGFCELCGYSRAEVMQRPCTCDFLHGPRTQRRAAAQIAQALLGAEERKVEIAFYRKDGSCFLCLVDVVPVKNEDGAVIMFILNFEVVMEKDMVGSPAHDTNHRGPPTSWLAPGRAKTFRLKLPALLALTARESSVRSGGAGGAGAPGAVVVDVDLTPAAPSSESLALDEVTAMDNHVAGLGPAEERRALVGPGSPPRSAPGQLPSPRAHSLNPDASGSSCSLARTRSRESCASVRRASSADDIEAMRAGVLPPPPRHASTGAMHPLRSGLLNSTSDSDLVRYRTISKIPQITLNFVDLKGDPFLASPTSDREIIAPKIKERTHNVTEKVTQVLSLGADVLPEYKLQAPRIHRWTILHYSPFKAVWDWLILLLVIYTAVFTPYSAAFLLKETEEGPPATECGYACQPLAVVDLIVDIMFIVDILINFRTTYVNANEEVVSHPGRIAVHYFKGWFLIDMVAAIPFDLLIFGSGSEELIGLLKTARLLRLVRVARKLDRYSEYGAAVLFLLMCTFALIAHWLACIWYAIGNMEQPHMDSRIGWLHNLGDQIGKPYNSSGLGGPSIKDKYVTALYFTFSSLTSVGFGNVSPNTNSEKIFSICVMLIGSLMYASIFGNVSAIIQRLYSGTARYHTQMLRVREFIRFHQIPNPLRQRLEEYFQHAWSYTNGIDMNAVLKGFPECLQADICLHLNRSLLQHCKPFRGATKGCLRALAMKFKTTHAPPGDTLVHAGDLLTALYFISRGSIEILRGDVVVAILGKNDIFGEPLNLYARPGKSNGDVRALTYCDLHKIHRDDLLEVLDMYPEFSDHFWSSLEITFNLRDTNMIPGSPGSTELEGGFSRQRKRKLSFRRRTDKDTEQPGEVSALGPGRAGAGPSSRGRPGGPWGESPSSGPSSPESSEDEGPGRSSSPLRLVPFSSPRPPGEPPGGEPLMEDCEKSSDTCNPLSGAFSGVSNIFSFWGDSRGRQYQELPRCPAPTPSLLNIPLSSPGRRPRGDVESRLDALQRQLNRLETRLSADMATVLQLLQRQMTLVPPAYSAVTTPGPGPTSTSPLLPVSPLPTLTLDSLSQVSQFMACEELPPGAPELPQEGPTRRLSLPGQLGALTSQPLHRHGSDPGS
Sequence of Cytochrome P450 2C9 (P11712 whole entry): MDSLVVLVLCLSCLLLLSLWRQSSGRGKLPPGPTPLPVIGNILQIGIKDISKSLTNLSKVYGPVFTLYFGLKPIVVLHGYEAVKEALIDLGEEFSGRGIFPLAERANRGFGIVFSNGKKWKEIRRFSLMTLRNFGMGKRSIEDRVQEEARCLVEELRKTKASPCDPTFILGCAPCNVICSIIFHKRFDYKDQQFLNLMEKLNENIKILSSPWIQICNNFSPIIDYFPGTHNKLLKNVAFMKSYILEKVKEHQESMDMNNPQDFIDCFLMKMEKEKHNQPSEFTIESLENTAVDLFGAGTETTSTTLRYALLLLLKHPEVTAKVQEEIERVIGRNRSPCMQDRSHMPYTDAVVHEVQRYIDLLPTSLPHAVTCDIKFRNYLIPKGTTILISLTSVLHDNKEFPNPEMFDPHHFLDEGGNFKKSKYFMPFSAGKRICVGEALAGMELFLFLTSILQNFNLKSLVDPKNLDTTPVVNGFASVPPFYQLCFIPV
Sequence of Cytochrome P450 3A4 (P08684 whole entry): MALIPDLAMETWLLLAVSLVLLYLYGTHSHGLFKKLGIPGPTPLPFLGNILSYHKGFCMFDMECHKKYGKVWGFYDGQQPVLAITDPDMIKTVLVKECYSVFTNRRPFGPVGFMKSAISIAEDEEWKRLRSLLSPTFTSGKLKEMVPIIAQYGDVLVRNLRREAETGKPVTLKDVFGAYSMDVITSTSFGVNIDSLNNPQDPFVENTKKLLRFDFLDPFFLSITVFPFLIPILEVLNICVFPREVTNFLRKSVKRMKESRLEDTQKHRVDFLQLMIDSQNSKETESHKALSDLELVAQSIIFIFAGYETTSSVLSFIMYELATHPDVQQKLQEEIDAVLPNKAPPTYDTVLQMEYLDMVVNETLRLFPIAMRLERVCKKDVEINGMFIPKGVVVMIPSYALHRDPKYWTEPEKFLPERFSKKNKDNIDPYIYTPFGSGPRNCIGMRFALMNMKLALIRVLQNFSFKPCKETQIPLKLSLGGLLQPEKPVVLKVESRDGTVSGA
Sequence of Cytochrome P450 2C19 (P33261 whole entry): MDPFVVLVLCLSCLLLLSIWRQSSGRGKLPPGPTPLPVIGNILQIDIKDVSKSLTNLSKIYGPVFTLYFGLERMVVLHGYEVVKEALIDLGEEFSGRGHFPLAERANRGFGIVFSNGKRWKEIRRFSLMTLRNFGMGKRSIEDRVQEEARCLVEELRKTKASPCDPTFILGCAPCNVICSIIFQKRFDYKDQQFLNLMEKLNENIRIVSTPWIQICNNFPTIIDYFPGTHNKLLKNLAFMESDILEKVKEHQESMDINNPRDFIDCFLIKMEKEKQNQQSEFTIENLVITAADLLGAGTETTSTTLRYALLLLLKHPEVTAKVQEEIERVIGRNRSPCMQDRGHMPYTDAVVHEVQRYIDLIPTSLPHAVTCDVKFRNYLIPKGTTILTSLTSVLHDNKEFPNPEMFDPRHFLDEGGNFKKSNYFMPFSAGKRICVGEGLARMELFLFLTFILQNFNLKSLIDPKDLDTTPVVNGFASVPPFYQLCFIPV
Sequence of Cytochrome P450 2D6 (P10635 whole entry): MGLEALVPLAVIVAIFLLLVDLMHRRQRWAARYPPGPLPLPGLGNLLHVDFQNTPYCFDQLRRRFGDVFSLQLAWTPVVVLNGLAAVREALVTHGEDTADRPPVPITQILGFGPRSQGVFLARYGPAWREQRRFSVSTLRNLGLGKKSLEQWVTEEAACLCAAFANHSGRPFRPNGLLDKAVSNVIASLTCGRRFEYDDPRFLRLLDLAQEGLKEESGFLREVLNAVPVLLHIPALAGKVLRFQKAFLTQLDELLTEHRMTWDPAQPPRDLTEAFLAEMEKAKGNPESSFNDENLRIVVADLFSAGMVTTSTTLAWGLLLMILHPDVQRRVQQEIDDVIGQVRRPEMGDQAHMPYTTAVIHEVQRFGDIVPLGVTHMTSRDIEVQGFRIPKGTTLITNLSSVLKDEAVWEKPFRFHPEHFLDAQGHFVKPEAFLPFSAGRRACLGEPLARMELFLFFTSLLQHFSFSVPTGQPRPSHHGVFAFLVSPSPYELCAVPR

SMILES | IC50 (Cytochrome P450 1A2) [nM] | inhibition (INH) (Cytochrome P450 2B6) | IC50 [1] [nM] | IC50 (Translocator protein) [nM] | inhibition at 50 µM (hERG (KCNH2)) [%] | fraction unbound [2] | Activity (Mus musculus [3]) | inhibition (INH) (Cytochrome P450 2C8) | Activity (Mus musculus [4]) | inhibition (INH) (Cytochrome P450 2C9) | IC50 (Cytochrome P450 2C19) [nM] | Activity (Mus musculus [5]) | inhibition (INH) (Cytochrome P450 3A4) | IC50 (NCI-H2122) [nM] | IC50 (NCI-H2009) [nM] | inhibition (INH) (Cytochrome P450 2D6) | Activity (Mus musculus [6])
COc1cccc(NC[C@H](F)Cn2c3ccc(Br)cc3c3cc(Br)ccc32)n1 | 20000 | Active | > 10000 | 350 | < 15 | < 0.01 | Active | Active | Active | Active | 1900 | Active | Active | > 10000 | > 10000 | Active | 
COc1cccc(NC[C@@H](F)Cn2c3ccc(Br)cc3c3cc(Br)ccc32)n1 |  |  |  | 680 |  |  | inactive |  | inactive |  |  |  |  |  |  |  | 
COc1cccc(NCC(O)Cn2c3ccc(Br)cc3c3cc(Br)ccc32)n1 (stereo not given) |  |  |  |  |  |  |  |  |  |  |  |  |  |  |  |  | Active
